Measured values gathered from unrelated publications.
Lines come from different studies, so protocols differ.
Target: Dual specificity protein kinase CLK2 (CLK2, Homo sapiens, UniProt P49760)

The remaining binding of CCCCC(=O)Nc1ccc(-c2ccc3ncn(CCC)c(=O)c3c2)cn1 is reported as 100% (binding; competition with immobilised ligand; 0.5 µM).
With C#Cc1cc(-c2cc(Nc3nc(N[C@@H](C)c4ccc(F)cn4)ncc3Cl)n[nH]2)ccc1C=O the inhibition was 47.4% (enzyme activity; inhibitor; 0.2 µM).
The inhibition of C=CC(=O)N1CCC[C@@H](n2nc(-c3ccc(Oc4ccccc4)cc3)c3c(N)ncnc32)C1 is reported as 2% (enzyme activity; inhibitor; 1 µM).
For Cc1ccc(NC(=O)c2ccnc(C(F)(F)F)c2)cc1-c1cc(OCCO)nc(N2CCOCC2)c1, the remaining binding was 100% (binding; 1 µM).
With CC(C)S(=O)(=O)c1ccc2nccc(Nc3ccc4sc(C5CCCC5)nc4c3)c2c1 the activity vs control was 105% (enzyme activity; inhibitor; 1 µM).
With C[C@H]1CC[C@H](n2c3cnccc3c3cnc(Nc4ccc5c(n4)CCN(C(=O)CO)C5)nc32)CC1 the remaining signal was 1% (cell-free assay; 1 µM).
With CO[C@@H]1[C@H](N(C)C(=O)c2ccccc2)C[C@H]2O[C@]1(C)n1c3ccccc3c3c4c(c5c6ccccc6n2c5c31)C(=O)NC4 the inhibition was 54% (enzyme activity; inhibitor; 1 µM).
With C1=C/COCc2cc(ccc2OCCN2CCCC2)Nc2nccc(n2)-c2cccc(c2)COC/1 the remaining binding was 47% (binding; 0.1 µM).
Cc1cc(O)c(-c2ccc([C@@H](C)CN(C)C)cc2)c2c1[nH]c(=O)c1sccc12 has an inhibition of 8.32% (enzyme activity; inhibitor; 0.1 µM).
